Consider 9 molecules from ChEMBL document CHEMBL2407076, “cis-Restricted 3-aminopyrazole analogues of combretastatins: synthesis from plant polyalkoxybenzenes and biological evaluation in the cytotoxicity and phenotypic sea urchin embryo assays” (2013).

Active and inactive are the calls of the source. A value given as a limit tells only on which side of the number the result lay.

By GI50 is commonly meant the concentration giving 50% growth inhibition.

Test [1] concerns Paracentrotus lividus. The test is described as follows: Microtubule destabilizing activity in sea urchin embryo assessed as embryo spinning compound treated just after hatching at 8 to 10 hrs post fertilization and measured after 15 mins to 20 hrs of treatment.
A short description of test [2]: Growth inhibition of human NCI60 cells at 10 uM after 48 hrs by SRB assay. Type of test: functional. The settings on record: NCI60, 48 h, read-out: GI. The gist of the method:
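Tested in the NCI60 single-dose screen at 10 μM. The value is the mean percent inhibition of cell growth across the panel.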

For test [3], the system named is Paracentrotus lividus. As to the kind of experiment: Antiproliferative activity against sea urchin embryo assessed as cleavage alteration compound treated at 45 to 55 mins prior to first mitotic cycle completion and measured at 2.5 to 5.5 hrs post fertilization. Type of test: functional. The gist of the method:
(§1)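 Fertilized eggs were treated 8−20 min after fertilization. The embryos were held at room temperature in filtered seawater as a monolayer of up to 2000 embryos/mL. Compounds were given as 2-fold decreasing concentrations from a 10 mM DMSO stock diluted 10-fold in 95% EtOH, with DMSO ≤0.05% and EtOH ≤1%. Embryos were scored by light microscopy. The value is the effective threshold concentration, measured in duplicate.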

The subject of test [4] is Paracentrotus lividus. The test is described as follows: Antiproliferative activity against sea urchin embryo assessed as cleavage arrest compound treated at 45 to 55 mins prior to first mitotic cycle completion and measured at 2.5 to 5.5 hrs post fertilization. The class given is functional. The gist of the method:
as §1

The subject of another test is OVCAR-8. As to the kind of experiment: Growth inhibition of human OVCAR8 cells after 48 hrs by SRB assay. The class given is functional, cell-based. The gist of the method:
(§2)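 Tested in the NCI60 anticancer drug screen. GI50 is the concentration giving 50% cell growth inhibition. For the panel-wide line, the value is the mean GI50 across the panel.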
In general terms: The SRB assay estimates cell density from bound dye.

Test [5] can be described thus: Growth inhibition of human NCI60 cells after 48 hrs by SRB assay. The class given is functional. The settings on record: NCI60, 48 h. The gist of the method: as §2
The test system of another test is NCI/ADR-RES. The test is described as follows: Growth inhibition of human NCI/ADR-RES cells after 48 hrs by SRB assay. Type of test: functional, cell-based. The gist of the method: as §2
A further test concerns HL-60(TB). As to the kind of experiment: Growth inhibition of human HL-60(TB) cells after 48 hrs by SRB assay. The class given is functional. As to conditions: HL-60, 48 h. The gist of the method:
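Tested in the NCI60 anticancer drug screen. HL-60(TB) is one of the leukemia lines in the panel. Value reported as GI50, the concentration needed for 50% inhibition of cell growth.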

In another test the test system is K562. As to the kind of experiment: Growth inhibition of human K562 cells after 48 hrs by SRB assay. The class given is functional. The settings on record: K562, 48 h. The gist of the method:
as §2

A further test concerns OVCAR-3. The test is described as follows: Growth inhibition of human OVCAR3 cells after 48 hrs by SRB assay. The class given is functional. The settings on record: OVCAR-3, 48 h. The gist of the method:
as §2

For the next test, the system named is KM12. The test is described as follows: Growth inhibition of human KM12 cells after 48 hrs by SRB assay. Type of test: functional. The settings on record: KM12, 48 h. The gist of the method:
as §2

The next test relates to SW-620. As to the kind of experiment: Growth inhibition of human SW620 cells after 48 hrs by SRB assay. The class given is functional. As to conditions: SW-620, 48 h. The gist of the method:
as §2

The next test has as its system SR. The test is described as follows: Growth inhibition of human SR cells after 48 hrs by SRB assay. The class given is functional. The gist of the method: as §2
The subject of a further test is MDA-MB-435. The test is described as follows: Growth inhibition of human MDA-MB-435 cells after 48 hrs by SRB assay. The class given is functional. As to conditions: MDA-MB-435, 48 h. The gist of the method:
as §2

Another test deals with NCI-H522. The test is described as follows: Growth inhibition of human NCI-H522 cells after 48 hrs by SRB assay. As to conditions: NCI-H522, 48 h. The class given is functional. The gist of the method:
as §2

With `COc1ccc(-c2c(N)n[nH]c2-c2cc(OC)c3c(c2)OCO3)cc1`, the EC was more than 5 µM in the test with Paracentrotus lividus [1], 1 µM with Paracentrotus lividus [3] and more than 4 µM in the test with Paracentrotus lividus [4]. Also, the inhibition of growth at 10 µM in [2] was 18.1%.

Take `COc1ccc(-c2c(N)n[nH]c2-c2cc(OC)c3c(c2)OCCO3)cc1`: the EC in the test on Paracentrotus lividus [1] is more than 5 µM; with Paracentrotus lividus [3], 1 µM; in the test on Paracentrotus lividus [4] it was more than 4 µM. For the same molecule, the inhibition of growth at 10 µM in [2] was found to be 32%.

Consider `COc1ccc(-c2[nH]nc(N)c2-c2cc(OC)c3c(c2)OCO3)cc1`, for which the EC in the test with Paracentrotus lividus [1] is more than 10 µM; with Paracentrotus lividus [3], 0.2 µM; in the test with Paracentrotus lividus [4] it was more than 4 µM. Also, the inhibition of growth at 10 µM in test [2] turned out to be 46%. The “growth inhibition (GI)” value with OVCAR-8 and with NCI/ADR-RES was “Active” each time. Growth in test [5] was halved (GI50) at 4370 nM.

For `COc1ccc(-c2c(N)n[nH]c2-c2cc(OC)c(OC)c(OC)c2)cc1`, the values for the EC in the test on Paracentrotus lividus [1], with Paracentrotus lividus [3] and with Paracentrotus lividus [4] were more than 10 µM, 0.1 µM and 1 µM, respectively. The GI50 is less than 100 nM with HL-60(TB); less than 100 nM in the test on K562; less than 100 nM with OVCAR-3; 302 nM in test [5]; less than 100 nM in the test with KM12; less than 100 nM with SW-620. Further, the GI50 in the test on SR was less than 100 nM. In [2], the inhibition of growth at 10 µM stood at 75.8%. For the same molecule, the “growth inhibition (GI)” value in the test with OVCAR-8 and in the test on NCI/ADR-RES was “Active” throughout.

`COc1ccc(-c2c(N)n[nH]c2-c2cc3c(c(OC)c2OC)OCO3)cc1`: the EC in the test on Paracentrotus lividus [1], in the test with Paracentrotus lividus [3] and in the test with Paracentrotus lividus [4] was more than 4 µM throughout. Besides, in test [2], the inhibition of growth at 10 µM came out at 3.38%.

With `COc1ccc(-c2[nH]nc(N)c2-c2cc3c(c(OC)c2OC)OCO3)cc1`, the EC in the test on Paracentrotus lividus [1], in the test with Paracentrotus lividus [3] and in the test on Paracentrotus lividus [4] was more than 4 µM each time.

Turning to `COc1ccc(-c2[nH]nc(N)c2-c2cc(OC)c3c(c2OC)OCO3)cc1`, the EC in the test with Paracentrotus lividus [1], in the test on Paracentrotus lividus [3] and in the test on Paracentrotus lividus [4] was more than 4 µM in each case.

In the case of `COc1ccc(-c2[nH]nc(N)c2-c2cc(OC)c(OC)c(OC)c2)cc1`, the EC was determined as 1 µM in the test on Paracentrotus lividus [1], 0.01 µM with Paracentrotus lividus [3] and 0.05 µM with Paracentrotus lividus [4]. Further, in [2], the inhibition of growth at 10 µM came to 89.2%. Further, the “growth inhibition (GI)” value with OVCAR-8 and in the test on NCI/ADR-RES was “Active” throughout. Also, the figures for the GI50 (in test [5]; in the test with MDA-MB-435; in the test on NCI-H522) were 46 nM, less than 10 nM and less than 10 nM, respectively.

Consider `COc1ccc(-c2c(N)n[nH]c2-c2cc(OC)c3c(c2OC)OCO3)cc1`, for which the figures for the EC in the test with Paracentrotus lividus [1], in the test with Paracentrotus lividus [3] and in the test on Paracentrotus lividus [4] were more than 4 µM, 4 µM and more than 4 µM, respectively.
